High-throughput results from PubChem.
M1 antag: blocks the rat M1 muscarinic receptor response to acetylcholine. B-score at 10 µM. CHO-M1 cells, Fluo-4 calcium, ACh EC80 antagonist mode; hits give low values. hit rate 3.4% among 64,000. AID 628. P08482;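 active = calcium fluorescence response, raw or row-and-column corrected B-score, differing from the plate sample mean either way at a set confidence level, mostly lower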
Target sequence (P08482 whole entry, looked up): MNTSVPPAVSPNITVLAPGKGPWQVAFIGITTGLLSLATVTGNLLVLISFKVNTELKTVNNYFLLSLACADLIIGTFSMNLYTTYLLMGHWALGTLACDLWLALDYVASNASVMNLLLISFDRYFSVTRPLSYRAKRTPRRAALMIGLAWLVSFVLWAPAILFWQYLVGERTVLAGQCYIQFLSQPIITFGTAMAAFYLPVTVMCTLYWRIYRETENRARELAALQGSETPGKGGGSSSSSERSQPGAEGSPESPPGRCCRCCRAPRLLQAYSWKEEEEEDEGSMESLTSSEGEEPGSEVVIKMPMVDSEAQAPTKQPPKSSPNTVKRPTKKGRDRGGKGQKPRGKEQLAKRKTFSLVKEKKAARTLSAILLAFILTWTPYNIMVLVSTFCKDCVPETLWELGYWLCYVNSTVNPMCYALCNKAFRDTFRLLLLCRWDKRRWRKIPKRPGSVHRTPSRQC
BAP1 block: human BAP1 deubiquitinase inhibition | calls only at 20 µM | Q92560 | hit rate 0.48% among 72,000 | recombinant BAP1, Ub-AMC hydrolysis fluorescence kinetic; hits give low values;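 active = activity remaining at or below 50% of control, provided the compound also passes the data quality filters; inactive = the rest, including low values that fail the filters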;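 note: 100% = DMSO wells rate and 0% = substrate alone blank rate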
D1 allo mod: allosteric modulators of human D1 dopamine receptor. P21728. HEK293 D1, CRE-luciferase, dopamine EC30 potentiation; actives deviate in either direction. B-score at 10 µM. hit rate 5.9% among 58,000;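 active = luminescence count or its row- and column-corrected plate score outside the 99.7% band of the plate's sample wells, on either side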
HEK293 NFkB inh: inhibitors of the PMA/ionomycin-induced NF-kB reporter in HEK293 cells; HEK-293 NF-kB luciferase reporter, luminescence; inhibition, % at 3 µM; hit rate 0.21% among 62,000; AID 465;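 active = inhibition above the mean of all tested compounds plus 3 SD, cut at about 40% in these data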;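 note: 0% = stimulated DMSO wells and 100% = 10 µM reference inhibitor 5653914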
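Signal: luciferase luminescence; Material: HEK-293 cells with stable firefly luciferase reporter driven by four HIV NF-kB elements; Probe or stimulus: PMA with ionomycin; Replication: tested once; Times: 1 h compound pretreatment, then 16 h stimulation at 37 °C, 5% CO2; Benchmarks: DMSO and 10 µM reference inhibitor; Evaluation: per-plate % inhibition versus controls.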
M1 agonist: agonists of M1 muscarinic receptor | AID 626 | CHO-M1 cells, Fluo-4 calcium fluorescence, agonist mode; hits give high values | B-score at 10 µM | hit rate 3% among 64,000;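 active = fluorescence rise, raw or as B-score row- and column-corrected plate score, outside the 99.7% band of its plate's samples, either direction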
hDAT+cocaine: human DAT dopamine uptake with cocaine, either direction; LLC-PK1 hDAT cells, [14C]-dopamine uptake with cocaine IC80; actives deviate in either direction; B-score at 10 µM; hit rate 1.3% among 110,000; AID 449768;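 active = Z score or B-score, a plate-position-corrected score, falls beyond the plate's 99.7% confidence bounds, in either direction; inactive = both scores lie inside the 99.7% bounds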;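 note: scored against the spread of the other compound wells on the same plate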
* hit, by the source's call; i = inactive; / = no result shown; + = active, no number. Only some compounds are listed: those with a hit (about 7.2% of all), similar ones and a draw of the others.

SMILES | M1 antag | BAP1 block | D1 allo mod | HEK293 NFkB inh | M1 agonist | hDAT+cocaine
O=C(CSc1nc2scc(-c3ccco3)c2c(=O)n1-c1ccccc1)N1CCOCC1 | 0.046 | i | 2.2 | 9 | -0.76 | -0.21
O=C(COC(=O)c1cccnc1Nc1cccc(C(F)(F)F)c1)NCCN1C(=O)CSC1=O | 0.74 | i | / | 17 | -0.44 | 3.5*
Cc1cc(-c2ccccc2)nc2cc(C(=O)NCc3ccco3)nn12 | / | / | / | / | / | 0.58
O=C(Nc1nc(-c2nc3ccccc3s2)cs1)C1CC1 | 0.21 | i | -3.4* | -43 | 1.3 | 0.76
O=C(c1nc2n(n1)C(c1ccc(Cl)cc1)C=C(c1ccccc1)N2)N1CCOCC1 (stereo not given) | 0.033 | i | 1.5 | 7 | 46* | /
CCN(CC)c1ccc2c(c1)CCCN2 | -1.4 | i | -3.4* | 13 | -1.6 | -0.023
CCCCC(=O)Nc1cc(NC(=O)CCCC)cc(C(=O)O)c1 | -0.29 | i | -4.2* | 2 | 0.68 | -0.043
Cc1cccc(NC(=O)c2nc[nH]c2C(=O)N[C@@H](Cc2ccccc2)C(=O)OC(C)(C)C)c1 | / | / | / | / | / | 0.81
CCOC(=O)c1cccc(C(=O)OCC)n1 | 0.74 | i | 2.7 | 6 | -1.1 | 0.053
CCOC(=O)CSc1nnc(CSc2nc3sc4c(c3c(=O)[nH]2)CCCC4)n1-c1ccccc1 | / | / | / | / | / | 1.9*
CC(O)CNc1nc2c(c(=O)n(C)c(=O)n2C)n1Cc1cccc(C(F)(F)F)c1 (stereo not given) | 0.33 | i | / | / | 0.0031 | 1.8*
CN1C(=O)c2ccc(N3CCCC3)cc2C1=O | -1.2 | i | 0.16 | 13 | 13* | 1.9
Cc1cc(C)c2[nH]c(=O)c(CN(CC3CCCO3)C(=O)c3cnccn3)cc2c1 (stereo not given) | -0.016 | / | -0.43 | 9 | -1.1 | 2.5*
CCSc1nnc(-c2cccc(S(=O)(=O)N(CC)CC)c2)n1Cc1ccccc1 | -1.6 | i | -0.83 | 13 | 10* | 0.22
CC(C)Oc1ccc(/C=N/NC(=O)C(CSCc2ccccc2)NC(=O)c2ccc([N+](=O)[O-])cc2)cc1 (stereo not given) | / | / | / | / | / | -6*
CC1=C(/C=C/C(=O)O)C(C)(C)CCC1 | / | / | / | / | / | 1.4
CN(c1ccccc1)S(=O)(=O)c1cc(C(=O)N2CCN(c3ccccn3)CC2)ccc1Cl | -0.26 | i | -3.3* | 18 | 2 | -0.041
Cc1cc(C(=O)Nc2nc3c(s2)CCCC3)cs1 | -0.45 | i | -5* | -49 | 0.014 | 0.42
Cc1cc(C)nc(Sc2ccc3nnc(C(F)(F)C(F)(F)C(F)(F)F)n3n2)n1 | 0.12 | i | -0.0067 | -2 | -0.21 | -0.38
CC1=Nn2c(nnc2-c2n[nH]c3c2CCC3)SC1 | 0.75 | i | -0.0096 | 17 | -0.85 | -8*
CN1CCN(c2ccc(NC(=O)COc3ccccc3Cl)cc2)CC1 | / | i | -4.1* | 8 | / | 0.33
C#Cc1ccc([C@H]2C=C(C(=O)N3CCN(Cc4ccccc4)CC3)O[C@@H](OCC)[C@@H]2CCCO)cc1 | / | / | / | / | / | 2.7*
CCC(=O)Nc1ccc2c(c1)ncn2-c1ccc(OC)cc1 | / | / | / | / | / | 2.9*
Clc1cccc2sc(N3CCCC3)nc12 | -0.36 | i | -6.5* | -11 | 0.84 | -0.33
OCCN1CCN(c2ncnc3c2sc2nc(N4CCOCC4)c4c(c23)CCC4)CC1 | -0.9 | / | 2.6 | 17 | 1.7 | 0.34
SMILES | M1 antag | BAP1 block | D1 allo mod | HEK293 NFkB inh | M1 agonist | hDAT+cocaine
CCCCOCC(O)Cn1cnc2ccccc21 (stereo not given) | / | i | / | / | / | /
CCOc1ccc(-c2nc(-c3cccnc3)no2)cc1 | / | / | / | / | / | 0.16
O=C(c1ccc2c3n(nc2c1)-c1ccccc1CO3)N1CCCCC1 | / | / | / | / | / | 2.6*
COC(=O)C1CCN(C(=O)COC(=O)c2n[nH]c3ccccc23)CC1 | 0.044 | i | 0.42 | 6 | 0.043 | -0.37
COc1cc(SC)ccc1C(=O)Nc1ccon1 | 0.93* | i | 0.25 | 0 | 0.31 | 1.3
CCC(c1nnnn1Cc1ccco1)N(CCc1ccccc1)Cc1cc2cc(C)ccc2[nH]c1=O (stereo not given) | 0.042 | / | 1.4 | 4 | -0.55 | 0.14
CCOC(=O)c1c(NC(=O)c2ccccc2F)sc(C(C)=O)c1C | / | i | / | / | / | /
CCN=C(Nc1ccc2c(c1)OCO2)SC1CC(=O)N(c2ccc(OC)cc2)C1=O (stereo not given) | / | / | / | / | / | -0.2
COc1ccc(C(=O)CSc2nnnn2Cc2ccccc2)cc1 | -0.21 | i | 0.92 | 10 | -0.17 | 0.18
CCc1nc(N2CCN(C(=O)c3ccco3)CC2)c2oc3ccccc3c2n1 | -1.5 | i | 0.0047 | 3 | 2 | 2.8*
COc1ccc(Cc2nnc3n2N=C(c2cc4ccccc4o2)CS3)cc1OC | 0.16 | i | 3* | 11 | 2.7 | 1.1
Cn1c(C(=O)N2CCCCCC2)cc2c(=O)n(C)c3ccccc3c21 | 0.32 | i | 0.35 | 2 | 0.57 | 0.95
CCCCCCCCCCCCC/C=C/C(O)C(N)CO (stereo not given) | / | + | / | / | / | /
O=C(Nc1ccc2nc(-c3ccco3)[nH]c2c1)c1ccco1 | 0.36 | i | 0.7 | 6 | 0.044 | 3*
O=c1c2ccccc2nc2c3ccccc3c(NCCN3CCOCC3)nn12 | / | / | / | / | / | 0.026
CCOC(=O)C1CCCN(C(=O)c2cnn3c(C(F)(F)F)cc(-c4ccccc4)nc23)C1 (stereo not given) | -0.38 | i | -1.3 | 7 | 0.47 | -0.019
CC(C)(C)c1ccc(C(=O)Nc2nnc(-c3ccc(F)cc3)s2)cc1 | / | i | / | / | / | /
COC(=O)c1ccc(CSc2nc3ccccc3c(=O)n2-c2ccccc2)o1 | / | / | / | / | / | 1.1
Cc1cccc(N2CCN(C(=O)c3ccc4ncsc4c3)CC2)c1C | / | / | / | / | / | 2.5*
COc1ccc(Cl)cc1N1C(=O)C2C(c3ccccc3)OC3(C(=O)c4ccccc4C3=O)C2C1=O (stereo not given) | / | i | / | / | / | /
CCc1ccc(C2CC(c3ccc(C)cc3)Nc3nc(N)nn32)cc1 (stereo not given) | 0.024 | i | 0.44 | 13 | -0.51 | -2.5*
O=C(c1cccc(COc2cccc3ccccc23)c1)N1CCCC1 | / | / | / | / | / | 3.7*
CCCCC(=O)Nc1cccc(-c2nnc(-c3ccccc3)o2)c1 | -1.1 | i | 0.078 | 9 | 2.7* | 2.8*
Cc1sc2ncnc(SCC(=O)c3cccs3)c2c1C | / | i | / | -19 | / | 0.24
O=C(CSc1nc2c(cnn2-c2ccc(F)cc2)c(=O)[nH]1)N1CCOCC1 | -0.18 | / | 0.74 | 10 | 1.6 | -7.9*
CCCSc1nnc2n(-c3ccccc3OC)c(=O)c3c4c(sc3n12)CCC4 | -1.1 | i | / | / | 1 | 1.2
CCC(C)(C)n1nnnc1CN(Cc1cccs1)Cc1cc2cc(OC)ccc2[nH]c1=O | -1 | i | 1.5 | -2 | 3.7* | 0.66
CCn1c(CNC(=O)COc2ccc(C(C)C)cc2)nnc1SCC(=O)Nc1ccccc1C(C)C | / | / | / | / | / | 2.4*
Cc1cc(C(=O)CN2C(=O)c3ccccc3S2(=O)=O)c(C)n1CC1CCCO1 (stereo not given) | 0.67 | i | -5.7* | 84* | -0.27 | 0.63
CCc1cc2c(=S)c(-c3ccccc3)c(C)oc2cc1OC | / | i | / | / | / | /
